Active and inactive are the calls of the source.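 How the source made its calls: active means fitted curve reaching 35% inhibition at both 405 and 600 nm absorbance, in duplicate, within twice the top valid dose; inactive means the rest, including signal rising instead of falling.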

The nature of assay [1]: P. aeruginosa growth delay under iron chelation, dose response, absorbance 405 nm, dry powder, set 2 (AID 624011). The settings on record: P. aeruginosa + EDDHA, pyoverdine absorbance 405 nm, 24-30 h; at 50 µM (top of the series). A digest of the protocol:
(§1)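 Signal: absorbance 405 nm (pyoverdine) / Assay system: Pseudomonas aeruginosa strain ATCC 15692, whole bacterial cells / Quantity: final OD600 0.0000005 / Reagent: EDDHA, 2 µM final / Compound dosing: threefold compound dilution series from 10 mM stock, pinned twice / Times: bacterial growth with compound 24-30 h at 37 °C, humidified / Buffer or medium: succinate M9 medium, pH 7.0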

For assay [2], the system named is P. aeruginosa + EDDHA, pyoverdine absorbance 405 nm, 24-30 h. The assay is described as above. In outline: as §1

Regarding `Cc1ccc(C(C#N)c2ccc(Cl)cc2)nc1C#N` (configuration not stated), the activity change, negative = inhibition in assay [1] is -8.79% (inactive).

Turning to `CCCCC(C#N)c1ccc(Cl)cc1` (configuration not stated), the activity change, negative = inhibition in assay [1] was -0.942% (inactive).

With `N#Cc1ccc(C(C#N)c2ccc(Cl)cc2)nc1` (configuration not stated), the activity change, negative = inhibition in assay [1] was -6.67% (inactive).

In the case of `CCCCC(C#N)c1ccccc1OC(F)(F)F` (configuration not stated), the activity change, negative = inhibition in assay [1] is 1.13% (inactive).

On to `Cc1ccc(C(C#N)c2ccc(Cl)cc2)nc1` (configuration not stated), for which the activity change, negative = inhibition in assay [1] is -6.12% (inactive).

For `N#CC(c1ccc(Cl)cc1)c1ncccc1Cl` (configuration not stated), the AC35 in assay [2] is 33.6 µM.

Regarding `N#CC(c1ccc(Cl)cc1Cl)c1ncccc1Cl` (configuration not stated), the activity change, negative = inhibition in assay [1] is 5.69% (inactive).

With `N#CC(c1ccc(Cl)cc1)c1cccc(Cl)n1` (configuration not stated), the AC35 in assay [2] is 18 µM.

With `CCCCC(C#N)c1ccc(C(F)(F)F)cc1` (configuration not stated), in assay [1], the activity change, negative = inhibition is -7.42% (inactive).

With `N#CC(CC1CC1)c1ccc(Cl)cc1` (configuration not stated), the activity change, negative = inhibition in assay [1] was -6.92% (inactive).

`N#CC(c1ccc(Cl)cc1)c1ccc(C(F)(F)F)cn1` (configuration not stated): the activity change, negative = inhibition in assay [1] was 5.88% (inactive).

Consider `CCCCC(C#N)c1ccc(Cl)cc1Cl` (configuration not stated), for which the activity change, negative = inhibition in assay [1] was 4.33% (inactive).

As for `N#CC(c1ccc(C(F)(F)F)cc1)c1cccc(Cl)n1` (configuration not stated), in assay [1], the activity change, negative = inhibition was -7.8% (inactive).

`N#Cc1ccc(C(C#N)c2ccc(Cl)cc2Cl)nc1` (configuration not stated): in assay [1], the activity change, negative = inhibition is 3.9% (inactive).

Take `N#Cc1cccc(C(C#N)c2ccccc2OC(F)(F)F)n1` (configuration not stated): in assay [1], the activity change, negative = inhibition was 4.18% (inactive).

As for `N#CC(c1ccc(Cl)cc1)c1cccc(C(F)(F)F)n1` (configuration not stated), the AC35 in assay [2] is 7.35 µM.

Regarding `Cc1ccc(C(C#N)c2ccccc2OC(F)(F)F)nc1C#N` (configuration not stated), the activity change, negative = inhibition in assay [1] is 1.92% (inactive).

`COc1cccc(C(C#N)c2ccc(F)cc2)n1` (configuration not stated): in assay [2], the AC35 is > 50 µM (inactive).

For the molecule `CC(C)CC(C#N)c1ccc(Cl)cc1` (configuration not stated), in assay [1], the activity change, negative = inhibition is 1.37% (inactive).

Turning to `N#Cc1cccc(C(C#N)c2ccc(Cl)cc2)n1` (configuration not stated), the activity change, negative = inhibition in assay [1] is -11.7% (inactive).

For the molecule `N#CC(c1ccc(F)cc1)c1cccc(C(F)(F)F)n1` (configuration not stated), the AC35 in assay [2] was 17.6 µM.

Turning to `N#CC(c1ccc(C(F)(F)F)cc1)c1cccc(C(F)(F)F)n1` (configuration not stated), the activity change, negative = inhibition in assay [1] was 0.339% (inactive).

As for `CCCCC(C#N)c1ccc(Cl)cc1F` (configuration not stated), in assay [1], the activity change, negative = inhibition was -9.53% (inactive).

Turning to `N#CC(c1ccc(C(F)(F)F)c(Cl)n1)c1ccc(Cl)cc1Cl` (configuration not stated), the activity change, negative = inhibition in assay [1] is 5.25% (inactive).

As to `N#CC(c1cccc(C(F)(F)F)n1)c1ccc(Cl)cc1F` (configuration not stated), the AC35 in assay [2] was 26.2 µM.

For the molecule `N#CC(c1cccc(Cl)n1)c1ccccc1OC(F)(F)F` (configuration not stated), in assay [1], the activity change, negative = inhibition was -13.5% (inactive).

For the molecule `N#CC(c1ccc(Cl)cc1)c1ccc(C(F)(F)F)c(Cl)n1` (configuration not stated), the activity change, negative = inhibition in assay [1] is 1.79% (inactive).

For the molecule `N#CC(c1cccc(C(F)(F)F)n1)c1ccccc1OC(F)(F)F` (configuration not stated), the activity change, negative = inhibition in assay [1] was -5.85% (inactive).

Take `N#CC(c1cccc(Cl)n1)c1ccc(Cl)cc1F` (configuration not stated): the AC35 in assay [2] is 19.6 µM.

For `N#CC(c1ccc(C(F)(F)F)c(Cl)n1)c1ccc(Cl)cc1F` (configuration not stated), the activity change, negative = inhibition in assay [1] was -8.56% (inactive).

Consider `CC(C#N)(c1ccc(Cl)cc1)c1ccc(C(F)(F)F)cn1` (configuration not stated), for which the activity change, negative = inhibition in assay [1] is -3.64% (inactive).

With `N#CC(c1ccc(C(F)(F)F)cc1)c1ccc(C(F)(F)F)c(Cl)n1` (configuration not stated), the activity change, negative = inhibition in assay [1] is 0.565% (inactive).

As to `N#CC(c1cccc(Cl)n1)c1ccc(Cl)cc1Cl` (configuration not stated), the activity change, negative = inhibition in assay [1] is -12.6% (inactive).

Consider `CCCC(C#N)c1ccc(Cl)cc1` (configuration not stated), for which, in assay [1], the activity change, negative = inhibition is 1.22% (inactive).

With `CCCCC(C#N)c1ccc(F)cc1` (configuration not stated), in assay [1], the activity change, negative = inhibition is -8.06% (inactive).

For `N#CC(c1ccc(C(F)(F)F)c(Cl)n1)c1ccccc1OC(F)(F)F` (configuration not stated), the activity change, negative = inhibition in assay [1] was 2.22% (inactive).

As to `N#Cc1cccc(C(C#N)c2ccc(Cl)cc2Cl)n1` (configuration not stated), the activity change, negative = inhibition in assay [1] is -7.16% (inactive).

The record behind these values is PubChem BioAssay AID624011 (Broad Institute, 2012).
